Assay results as given in ChEMBL document CHEMBL1137313, “A chimeric ligand approach leading to potent antiprion active acridine derivatives: design, synthesis, and biological investigations” (J Med Chem, 2006).

Columns and labels:
ScN2a [1] = assay: Antiprion activity in ScN2a cells assessed as complete reduction of protease-resistant scrapie prion protein; assay type: functional, Mus musculus
In short: (§1)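 Mouse N2a neuroblastoma cells chronically infected with RML scrapie, subcloned for high PrPSc. Grown in MEM with 10% FCS, penicillin-streptomycin and L-glutamine; compound renewed with medium every second day. Lysed day 7 (~80% confluent), proteinase K 20 µg/mL 30 min 37°C, ultracentrifuged pellet immunoblotted with anti-PrP antibody. EC50 from densitometry of five concentrations; full activity means complete loss of PK-resistant PrP; triplicate experiments.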

ScN2a [2] = assay: Inhibition of protease-resistant scrapie prion protein activity in ScN2a cells; assay type: functional, cell-based; conditions: Mus musculus; in short: as §1
ScN2a [3] = assay: Toxicity against mouse ScN2a cells measured as less than 80% confluency after 1 week; assay type: functional
In short: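 RML-infected ScN2a mouse neuroblastoma cells cultured 1 week in MEM with 10% FCS, with compound renewed with medium every second day. Toxicity scored as confluency below 80% at the end of treatment.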

Row | Structure (SMILES) | Activity (ScN2a [1]) [nM] | EC50 (ScN2a [2]) [nM] | Activity (ScN2a [3]) [nM]
1 | c1ccc2c(c1)CCc1ccccc1N2CCCN1CCN(CCCCNc2c3ccccc3nc3ccccc23)CC1 | 400 | 150 | 750
2 | c1ccc(N(CCCN2CCN(CCCCNc3c4ccccc4nc4ccccc34)CC2)c2ccccc2)cc1 | 400 | 230 | 1000
3 | c1ccc2c(c1)CCc1ccccc1N2CCCN1CCN(CCCNc2c3ccccc3nc3ccccc23)CC1 | 500 | 230 | 1000
4 | c1ccc(N(CCCN2CCN(CCNc3c4ccccc4nc4ccccc34)CC2)c2ccccc2)cc1 | 200 | 75 | 1000
5 | COc1ccc2nc3cc(Cl)ccc3c(NCCCCN3CCN(CCCN4c5ccccc5Sc5ccccc54)CC3)c2c1 | 1000 | 350 | 2000
6 | c1ccc2c(c1)Sc1ccccc1N2CCCN1CCN(CCCCNc2c3ccccc3nc3ccccc23)CC1 | 750 | 300 | 4000
7 | COc1ccc2nc3cc(Cl)ccc3c(NCCN3CCN(CCCN4c5ccccc5CCc5ccccc54)CC3)c2c1 | 1000 | 570 | 2000
8 | COc1ccc2nc3cc(Cl)ccc3c(NCCN3CCN(CCCN(c4ccccc4)c4ccccc4)CC3)c2c1 | 500 | 290 | 1500
9 | CCN(CC)CCCC(C)Nc1c2ccc(Cl)cc2nc2ccc(OC)cc12 (stereo not drawn) [QUINACRINE] | 500 | 300 | –
10 | c1ccc2c(c1)CCc1ccccc1N2CCCN1CCN(CCNc2c3ccccc3nc3ccccc23)CC1 | 75 | 20 | 500
11 | COc1ccc2nc3cc(Cl)ccc3c(NCCCCN3CCN(CCCN(c4ccccc4)c4ccccc4)CC3)c2c1 | 500 | 250 | >1000
12 | COc1ccc2nc3cc(Cl)ccc3c(NCCCN3CCN(CCCN(c4ccccc4)c4ccccc4)CC3)c2c1 | 500 | 280 | 2000
13 | COc1ccc2nc3cc(Cl)ccc3c(NCCCN3CCN(CCCN4c5ccccc5Sc5ccccc54)CC3)c2c1 | 500 | 200 | 2500
14 | COc1ccc2nc3cc(Cl)ccc3c(NCCN3CCN(CCCN4c5ccccc5Sc5ccccc54)CC3)c2c1 | 2000 | 830 | 4000
15 | COc1ccc2nc3cc(Cl)ccc3c(NCCCCN3CCN(CCCN4c5ccccc5CCc5ccccc54)CC3)c2c1 | 100 | 80 | 400
16 | c1ccc(N(CCCN2CCN(CCCNc3c4ccccc4nc4ccccc34)CC2)c2ccccc2)cc1 | 500 | 120 | 1500
17 | CN(C)CCCN1c2ccccc2CCc2ccccc21 [IMIPRAMINE] | 10000 | 5000 | –
18 | c1ccc2c(c1)Sc1ccccc1N2CCCN1CCN(CCCNc2c3ccccc3nc3ccccc23)CC1 | 500 | 140 | 1000
19 | c1ccc2c(c1)Sc1ccccc1N2CCCN1CCN(CCNc2c3ccccc3nc3ccccc23)CC1 | 600 | 370 | 3000
20 | COc1ccc2nc3cc(Cl)ccc3c(NCCCN3CCN(CCCN4c5ccccc5CCc5ccccc54)CC3)c2c1 | 500 | 260 | 1500
